Data on 18 molecules can be found in ChEMBL document CHEMBL3352138, “Synthesis of novel 1,2,4-triazoles, triazolothiadiazines and triazolothiadiazoles as potential anticancer agents” (Eur J Med Chem, 2014).

Holding throughout (format): functional, cell-based
The test system of assay [1] is HepG2. The experiment in a line: Cytotoxicity against human HepG2 cells after 24 hrs by SRB assay. To be noted: HepG2, 24 h. In a few lines:
(§1)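 Monolayer cultures kept in RPMI-1640 with 5% heat-inactivated FBS, 2 mM glutamine, penicillin 100 U/mL and streptomycin, at 37 °C in humidified 5% CO₂. Exponentially growing cells were obtained by plating 1.5×10^5 cells/mL and incubating 24 h before treatment. Vehicle controls received DMSO at 0.5%, the maximum used in each assay.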

A short description of assay [2]: Cytotoxicity against human HONE1 cells after 24 hrs by SRB assay. The conditions noted are these: HONE1, 24 h. In a few lines: as §1
For orientation: Sulforhodamine B stains cellular protein and so reports cell mass.

The nature of assay [3]: Cytotoxicity against human MCF cells after 24 hrs by SRB assay. In a few lines: as §1
A short description of assay [4]: Cytotoxicity against human WI38 cells after 24 hrs by SRB assay. The conditions noted are these: WI-38, 24 h. In a few lines:
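Normal fibroblasts were grown as monolayer in RPMI-1640 with 5% heat-inactivated FBS, 2 mM glutamine, penicillin 100 U/mL and streptomycin, at 37 °C in humidified 5% CO₂. Untreated control cells were exposed to the maximum DMSO vehicle concentration (0.5%) used in each assay.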

The subject of assay [5] is NUGC. As to the kind of experiment: Cytotoxicity against human NUGC cells after 24 hrs by SRB assay. The procedure, abridged: as §1
Assay [6] in a line: Cytotoxicity against human DLD1 cells after 24 hrs by SRB assay. The conditions noted are these: DLD-1, 24 h. The procedure, abridged: as §1
Assay [7] in a line: Cytotoxicity against human HA22T cells after 24 hrs by SRB assay. The procedure, abridged:
as §1

pIC50: −log10 of the molar value.

As usually defined, the pIC50 is the IC50 on a negative log10 scale, so that one unit is a factor of ten. A lower pIC50 goes with a large IC50. Regarding `S=C(Nc1ccc(Cl)cc1)Nn1c(S)nnc1-c1ccncc1`, the pIC50 in assay [1] was 5.69; in assay [2], 5.91; in assay [3] it was 5.49; in assay [4], 5.66; in assay [5], 5.67; in assay [6] it was 5.65. The molecule also showed a pIC50 in assay [7] of 5.70.
Take `COc1ccc(Nc2nn3c(-c4ccncc4)nnc3s2)cc1`: the pIC50 was 6.48 in assay [1]; 5.65 in assay [2]; 6.67 in assay [3]; 7.25 in assay [5]; 6.89 in assay [6]; 6.55 in assay [7].
Regarding `Clc1ccc(Nc2nn3c(-c4ccncc4)nnc3s2)cc1`, the pIC50 was 5.70 in assay [1]; 5.64 in assay [2]; 5.90 in assay [3]; 5.89 in assay [5]; 5.49 in assay [6]; 5.51 in assay [7].
Consider `Brc1ccc(C2=Nn3c(nnc3-c3ccncc3)SC2)cc1`, for which the pIC50 in assay [1] is 5.64; in assay [2], 5.75; in assay [3], 5.64; in assay [5], 5.60; in assay [6], 5.62; in assay [7] it was 5.69.
In the case of `CC(=O)Nn1c(S)nnc1-c1ccncc1`, the negative logarithm of the IC50 (pIC50) is 7.28 in assay [1]; 5.93 in assay [2]; 5.68 in assay [3]; 7.36 in assay [5]; 7.38 in assay [6]; 6.78 in assay [7].
On to `c1ccc(C2=Nn3c(nnc3-c3ccncc3)SC2)cc1`, for which the negative-log IC50 (pIC50) in assay [1] is 6.33; in assay [2], 6.96; in assay [3], 7.10; in assay [5], 7.23; in assay [6], 5.63; in assay [7] it was 6.91.
Turning to `Cc1nn2c(-c3ccncc3)nnc2s1`, the pIC50 in assay [1] was 5.56; in assay [2], 5.97; in assay [3], 6.66; in assay [4] it was 6.19; in assay [5] it was 5.66; in assay [6], 5.48. The same molecule had a pIC50 in assay [7] of 5.76.
`Cc1ccc(Nc2nn3c(-c4ccncc4)nnc3s2)cc1`: the pIC50 in assay [1] was 6.51; in assay [2], 5.48; in assay [3] it was 6.92; in assay [4] it was 6.32; in assay [5] it was 6.27; in assay [6], 5.86. The negative logarithm of the IC50 (pIC50) in assay [7] was 6.56.
`N#CN=C(NCCCCCCOc1ccc(Cl)cc1)Nc1ccncc1` [CHS-828]: the pIC50 in assay [2] is 7.82; in assay [3], 7.74.
As to `Clc1ccc(-c2nn3c(-c4ccncc4)nnc3s2)c(Cl)c1`, the pIC50 in assay [1] is 5.64; in assay [2], 5.93; in assay [3], 5.49; in assay [5] it was 5.67; in assay [6], 5.93; in assay [7] it was 5.51.
In the case of `c1ccc(-c2nn3c(-c4ccncc4)nnc3s2)cc1`, the pIC50 in assay [1] was 5.86; in assay [2], 5.62; in assay [3], 5.81; in assay [5] it was 5.89; in assay [6], 5.47; in assay [7], 5.90.
Turning to `Brc1ccc(Nc2nn3c(-c4ccncc4)nnc3s2)cc1`, the pIC50 in assay [1] is 6.89; in assay [2], 5.65; in assay [3] it was 6.64; in assay [5], 6.87; in assay [6], 6.49; in assay [7] it was 6.11.
With `O=C(Nn1c(S)nnc1-c1ccncc1)c1ccc([N+](=O)[O-])cc1`, the negative logarithm of the IC50 (pIC50) in assay [1] is 7.05; in assay [2], 5.64; in assay [3] it was 5.96; in assay [5], 6.44; in assay [6] it was 6.58; in assay [7], 5.95.
In the case of `Clc1ccc(-c2nn3c(-c4ccncc4)nnc3s2)cc1`, the pIC50 in assay [1] was 5.91; in assay [2], 6.31; in assay [3], 5.79; in assay [5], 7.60; in assay [6] it was 7.31; in assay [7], 6.92.
Take `S=C(Nc1ccc(Br)cc1)Nn1c(S)nnc1-c1ccncc1`: the pIC50 was 5.56 in assay [1]; 5.77 in assay [2]; 5.80 in assay [3]; 5.89 in assay [4]; 5.48 in assay [5]; 5.49 in assay [6]. The negative logarithm of the IC50 (pIC50) in assay [7] was 5.50.
For the molecule `Clc1ccccc1-c1nn2c(-c3ccncc3)nnc2s1`, the pIC50 is 5.88 in assay [1]; 5.93 in assay [2]; 5.66 in assay [3]; 5.49 in assay [5]; 5.57 in assay [6]; 5.90 in assay [7].
In the case of `Cc1ccc(NC(=S)Nn2c(S)nnc2-c2ccncc2)cc1`, the negative logarithm of the IC50 (pIC50) was 5.91 in assay [1]; 5.89 in assay [2]; 5.66 in assay [3]; 5.56 in assay [5]; 5.67 in assay [6]; 5.62 in assay [7].
Turning to `COc1ccc(NC(=S)Nn2c(S)nnc2-c2ccncc2)cc1`, the pIC50 is 5.89 in assay [1]; 5.64 in assay [2]; 5.78 in assay [3]; 5.74 in assay [5]; 5.64 in assay [6]; 5.63 in assay [7].
